In brackets after ≈: the same amount, converted by molar mass. Activity calls are given as the source filed them. No cut-off for these calls is given here.
Assays:
Fusarium solani [1] = test: Antifungal activity against high inoculum 2.9 x 10^6 conidia/animal Fusarium solani infected in ICR mouse assessed as bacterial count in kidney tissue at 6.25 mg/kg, po BID treated after 12 hrs of inoculation; type: functional
How it was run: (§1)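 Outbred ICR mice were made neutropenic with 5-fluorouracil 150 mg/kg i.v. 1 day before i.v. infection with F. solani isolate 95-2478 conidia (0.2 ml). Posaconazole oral suspension was given by gavage BID from 12 h after inoculation until day 9. Kidneys from moribund animals were homogenized and plated on potato dextrose agar, and CFU/g was counted after 48 h. Group medians were compared with untreated controls by Mann-Whitney.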

Fusarium solani [2] = test: Antifungal activity against inoculum range 7.7 x 10^4 to 7.8 x 10^4 conidia/animal Fusarium solani infected in ICR mouse assessed as bacterial count in kidney tissue at 50 mg/kg, po BID treated after 12 hrs of inoculation; type: functional; how it was run: as §1
Fusarium solani [3] = test: Antifungal activity against mid- inoculum 6.5 x 10^5 conidia/ml Fusarium solani infected in ICR mouse assessed as bacterial count in kidney tissue at 6.25 mg/kg, po BID treated 2 days prior of infection; type: functional
How it was run: (§2)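 Prophylaxis model: posaconazole oral suspension was given by gavage BID starting 2 days before i.v. conidial challenge and continued to day 9. ICR mice were made neutropenic with 5-fluorouracil 150 mg/kg i.v. 1 day pre-inoculation, with n ≥10 per regimen. Kidneys were homogenized and plated on potato dextrose agar, and CFU/g was read after 48 h. Results were compared with untreated controls by Mann-Whitney.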

Fusarium solani [4] = test: Antifungal activity against low - inoculum 7.5 x 10^4 conidia/ml Fusarium solani infected in ICR mouse assessed as bacterial count in kidney tissue at 12.5 mg/kg, po BID treated 2 days prior of infection; type: functional; how it was run: as §2
Fusarium solani [5] = test: Antifungal activity against inoculum range 7.7 x 10^4 to 7.8 x 10^4 conidia/animal Fusarium solani infected in ICR mouse assessed as rate of survival at 50 mg/kg, po BID treated after 12 hrs of inoculation; type: functional, organism-based; parameters: dose 50 mg/kg
How it was run: (§3)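 Neutropenic ICR mice (5-fluorouracil 150 mg/kg i.v., day −1) were infected i.v. with F. solani 95-2478 conidia. Posaconazole oral suspension was gavaged BID starting 12 h postinoculation and continued to day 9, then mice were followed off therapy to day 15. Moribund mice were euthanized and death was recorded the next day. Median and percent survival come from Kaplan-Meier curves versus untreated controls.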

Fusarium solani [6] = test: Antifungal activity against mid- inoculum 6.5 x 10^5 conidia/ml Fusarium solani infected in ICR mouse assessed as bacterial count in kidney tissue at 50 mg/kg, po BID treated 2 days prior of infection; type: functional; how it was run: as §2
Fusarium solani [7] = test: Antifungal activity against mid- inoculum 6.5 x 10^5 conidia/ml Fusarium solani infected in ICR mouse assessed as bacterial count in kidney tissue at 25 mg/kg, po BID treated 2 days prior of infection; type: functional; how it was run: as §2
Fusarium solani [8] = test: Antifungal activity against high inoculum 2.9 x 10^6 conidia/animal Fusarium solani infected in ICR mouse assessed as rate of survival at 12.5 mg/kg, po BID treated after 12 hrs of inoculation; type: functional, organism-based; parameters: dose 12.5 mg/kg; how it was run: as §3
Fusarium solani [9] = test: Antifungal activity against inoculum range 7.7 x 10^4 to 7.8 x 10^4 conidia/animal Fusarium solani infected in ICR mouse assessed as rate of survival at 6.25 mg/kg, po BID treated after 12 hrs of inoculation; type: functional, organism-based; parameters: dose 6.25 mg/kg; how it was run: as §3
Fusarium solani [10] = test: Antifungal activity against inoculum of 1x10^5 conidia/ml Fusarium solani isolate 95-2478 after 24 hrs by XTT assay; type: functional, organism-based; conditions: isolate 95-2478, 24 h
How it was run: (§4)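 Isolate 95-2478 conidia were grown 10 days at 37°C on potato dextrose agar. They were exposed in microtiter trays to posaconazole (DMSO stock; final 0 to 8 μg/ml) in RPMI with 2% glucose and 0.165 M MOPS, pH 7.0. Incubation ran 24 or 48 h, and XTT reduction was read at 492 nm in triplicate. Absorbance was expressed as percent of growth control, and IC50/IC90 came from a four-parameter inhibitory sigmoid fit.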

Fusarium solani [11] = test: Antifungal activity against inoculum range 7.7 x 10^4 to 7.8 x 10^4 conidia/animal Fusarium solani infected in ICR mouse assessed as bacterial count in kidney tissue at 25 mg/kg, po BID treated after 12 hrs of inoculation; type: functional; how it was run: as §1
Fusarium solani [12] = test: Antifungal activity against inoculum range 6.5 x 10^5 to 6.8 x 10^5 conidia/animal Fusarium solani infected in ICR mouse assessed as bacterial count in kidney tissue at 25 mg/kg, po BID treated after 12 hrs of inoculation; type: functional; how it was run: as §1
Fusarium solani [13] = test: Antifungal activity against mid- inoculum 6.5 x 10^5 conidia/ml Fusarium solani infected in ICR mouse assessed as rate of survival at 50 mg/kg, po BID treated 2 days prior of infection; type: functional, organism-based; parameters: dose 50 mg/kg
How it was run: (§5)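 Dosing began 2 days before i.v. F. solani 95-2478 challenge in ICR mice made neutropenic with 5-fluorouracil (150 mg/kg i.v., day −1). Posaconazole oral suspension was gavaged BID through day 9, with observation off drug until day 15, n ≥10 per regimen. Moribund animals were euthanized and scored dead the next day. Kaplan-Meier median survival was compared with untreated controls.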

Fusarium solani [14] = test: Antifungal activity against mid- inoculum 6.5 x 10^5 conidia/ml Fusarium solani infected in ICR mouse assessed as rate of survival at 12.5 mg/kg, po BID treated 2 days prior of infection; type: functional, organism-based; parameters: dose 12.5 mg/kg; how it was run: as §5
Fusarium solani [15] = test: Antifungal activity against inoculum of 1x10^5 conidia/ml Fusarium solani isolate 95-2478 after 48 hrs by XTT assay; type: functional, organism-based; conditions: isolate 95-2478, 48 h; how it was run: as §4
Fusarium solani [16] = test: Antifungal activity against inoculum range 7.7 x 10^4 to 7.8 x 10^4 conidia/animal Fusarium solani infected in ICR mouse assessed as rate of survival at 12.5 mg/kg, po BID treated after 12 hrs of inoculation; type: functional, organism-based; parameters: dose 12.5 mg/kg; how it was run: as §3
Fusarium solani [17] = test: Antifungal activity against high inoculum 2.9 x 10^6 conidia/animal Fusarium solani infected in ICR mouse assessed as rate of survival at 50 mg/kg, po BID treated after 12 hrs of inoculation; type: functional, organism-based; parameters: dose 50 mg/kg; how it was run: as §3
Fusarium solani [18] = test: Antifungal activity against high inoculum 2.9 x 10^6 conidia/animal Fusarium solani infected in ICR mouse assessed as bacterial count in kidney tissue at 12.5 mg/kg, po BID treated after 12 hrs of inoculation; type: functional; how it was run: as §1
Fusarium solani [19] = test: Antifungal activity against inoculum range 7.7 x 10^4 to 7.8 x 10^4 conidia/animal Fusarium solani infected in ICR mouse assessed as bacterial count in kidney tissue at 6.25 mg/kg, po BID treated after 12 hrs of inoculation; type: functional; how it was run: as §1
Fusarium solani [20] = test: Antifungal activity against mid- inoculum 6.5 x 10^5 conidia/ml Fusarium solani infected in ICR mouse assessed as rate of survival at 6.25 mg/kg, po BID treated 2 days prior of infection; type: functional, organism-based; parameters: dose 6.25 mg/kg; how it was run: as §5
Fusarium solani [21] = test: Antifungal activity against inoculum range 7.7 x 10^4 to 7.8 x 10^4 conidia/animal Fusarium solani infected in ICR mouse assessed as rate of survival at 25 mg/kg, po BID treated after 12 hrs of inoculation; type: functional, organism-based; parameters: dose 25 mg/kg; how it was run: as §3
Fusarium solani [22] = test: Antifungal activity against high inoculum 2.9 x 10^6 conidia/animal Fusarium solani infected in ICR mouse assessed as rate of survival at 25 mg/kg, po BID treated after 12 hrs of inoculation; type: functional, organism-based; parameters: dose 25 mg/kg; how it was run: as §3
Fusarium solani [23] = test: Antifungal activity against mid- inoculum 6.5 x 10^5 conidia/ml Fusarium solani infected in ICR mouse assessed as bacterial count in kidney tissue at 12.5 mg/kg, po BID treated 2 days prior of infection; type: functional; how it was run: as §2

SMILES: CC[C@@H]([C@H](C)O)n1ncn(-c2ccc(N3CCN(c4ccc(OC[C@@H]5CO[C@@](Cn6cncn6)(c6ccc(F)cc6F)C5)cc4)CC3)cc2)c1=O [POSACONAZOLE]
- log10CFU/g (Fusarium solani [1]): 5.6
- log10CFU/g (Fusarium solani [2]): 4.6
- log10CFU/g (Fusarium solani [3]): 5.6
- log10CFU/g (Fusarium solani [4]): 4.4
- Activity (Fusarium solani [5]): Active
- log10CFU/g (Fusarium solani [6]): 4.7
- log10CFU/g (Fusarium solani [7]): 5.5
- Activity (Fusarium solani [8]): Active
- Activity (Fusarium solani [9]): Active
- IC90 (Fusarium solani [10]): 7.2 µg/mL (≈ 10.3 µM)
- IC90 (Fusarium solani [10]; read-out: IC90): > 8 µg/mL
- log10CFU/g (Fusarium solani [11]): 5
- log10CFU/g (Fusarium solani [12]): 5.6
- Activity (Fusarium solani [13]): Active
- Activity (Fusarium solani [14]): Active
- IC50 (Fusarium solani [15]): > 8 µg/mL
- IC90 (Fusarium solani [15]): > 8 µg/mL
- Activity (Fusarium solani [16]): Active
- Activity (Fusarium solani [17]): Active
- log10CFU/g (Fusarium solani [18]): 5.3
- log10CFU/g (Fusarium solani [19]): 5
- Activity (Fusarium solani [20]): Active
- Activity (Fusarium solani [21]): Active
- Activity (Fusarium solani [22]): Active
- log10CFU/g (Fusarium solani [23]): 5.5
